# Test results published in ChEMBL document CHEMBL3763099, “Synthesis and evaluation of 1,7-diheteroarylhepta-1,4,6-trien-3-ones as curcumin-based anticancer agents” (Eur J Med Chem, 2016).
# How the values were obtained:
# Type in all cases: functional
# [1] = Cytotoxicity against human DU145 cells assessed as inhibition of cell viability at 10 uM after 3 days by trypan blue dye exclusion assay; settings: DU-145, 72 h
# Procedure, shortened: (§1)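 Viable cells were counted by trypan blue exclusion on an automated analyzer. Viability was taken as treated/vehicle viable cell count. The inhibitory rate is the control percentage viability minus the treated percentage viability. Variation between replicate experiments was at most 5%.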
# [2] = Cytotoxicity against human PC3 cells assessed as inhibition of cell viability at 10 uM after 3 days by trypan blue dye exclusion assay; settings: PC-3, 72 h; procedure, shortened: as §1
# [3] = Cytotoxicity against human PC3 cells assessed as inhibition of cell viability at 1 uM after 3 days by trypan blue dye exclusion assay; settings: PC-3, 72 h; procedure, shortened: as §1
# [4] = Cytotoxicity against human DU145 cells assessed as inhibition of cell viability at 1 uM after 3 days by trypan blue dye exclusion assay; settings: DU-145, 72 h; procedure, shortened: as §1
# LNCaP [5] = experiment: Cytotoxicity against human LNCAP cells assessed as inhibition of cell viability at 10 uM after 3 days by trypan blue dye exclusion assay; settings: 72 h; procedure, shortened: as §1
# LNCaP [6] = experiment: Cytotoxicity against human LNCAP cells assessed as inhibition of cell viability at 1 uM after 3 days by trypan blue dye exclusion assay; settings: 72 h; procedure, shortened: as §1
# HeLa [7] = experiment: Cytotoxicity against human HeLa cells assessed as inhibition of cell viability at 10 uM after 3 days by trypan blue dye exclusion assay; settings: 72 h; procedure, shortened: as §1
# HeLa [8] = experiment: Cytotoxicity against human HeLa cells assessed as inhibition of cell viability at 1 uM after 3 days by trypan blue dye exclusion assay; settings: 72 h; procedure, shortened: as §1
Structure (SMILES),inhibition at 10 µM [1],inhibition at 10 µM [2],inhibition at 1 µM [3],inhibition at 1 µM [4],inhibition at 10 µM (LNCaP [5]),inhibition at 1 µM (LNCaP [6]),inhibition at 10 µM (HeLa [7]),inhibition at 1 µM (HeLa [8])
Cn1ccnc1/C=C/C=C/C(=O)/C=C/c1nccn1C,66%,83%,35%,21%,55%,41%,93%,18%
O=C(/C=C/C=C/c1cccnc1)/C=C/c1cccnc1,87%,86%,24%,24%,61%,2%,97%,20%
O=C(/C=C/C=C/c1nccs1)/C=C/c1nccs1,65%,86%,28%,2%,80%,28%,94%,11%
CC(C)CCn1c(/C=C/C=C/C(=O)/C=C/c2nc3ccccc3n2CCC(C)C)nc2ccccc21,97%,93%,58%,21%,60%,15%,97%,53%
CCCCCCn1ccnc1/C=C/C=C/C(=O)/C=C/c1nccn1CCCCCC,86%,85%,11%,34%,76%,31%,98%,32%
O=C(/C=C/C=C/c1ccncc1F)/C=C/c1ccncc1F,81%,84%,19%,36%,66%,31%,94%,26%
CCCCCCCn1ccnc1/C=C/C=C/C(=O)/C=C/c1nccn1CCCCCCC,93%,92%,28%,25%,70%,12%,99%,13%
CCn1ccnc1/C=C/C=C/C(=O)/C=C/c1nccn1CC,84%,85%,32%,34%,62%,23%,98%,43%
CCCn1ccnc1/C=C/C=C/C(=O)/C=C/c1nccn1CCC,84%,91%,23%,25%,95%,38%,98%,34%
Cc1cc(/C=C/C=C/C(=O)/C=C/c2cc(C)on2)no1,79%,88%,25%,25%,70%,13%,97%,17%
CC(C)CCn1ccnc1/C=C/C=C/C(=O)/C=C/c1nccn1CCC(C)C,88%,89%,32%,32%,75%,33%,95%,31%
O=C(/C=C/C=C/c1ccccn1)/C=C/c1ccccn1,37%,20%,17%,11%,7.2%,0%,24%,21%
COc1cc(/C=C/C(=O)CC(=O)/C=C/c2ccc(O)c(OC)c2)ccc1O [CURCUMIN],59%,55%,2.5%,7%,66%,29%,50%,14%
Cn1cc(Br)c(/C=C/C=C/C(=O)/C=C/c2nn(C)cc2Br)n1,86%,91%,25%,42%,63%,38%,95%,52%
CC(C)=CCn1ccnc1/C=C/C=C/C(=O)/C=C/c1nccn1CC=C(C)C,75%,87%,35%,0%,70%,38%,94%,66%
Cc1csc(/C=C/C=C/C(=O)/C=C/c2nc(C)cs2)n1,46%,86%,25%,8%,57%,21%,96%,20%
Cc1nc(C(F)(F)F)c(/C=C/C=C/C(=O)/C=C/c2sc(C)nc2C(F)(F)F)s1,80%,88%,24%,13%,92%,37%,96%,12%
O=C(/C=C/C=C/c1ccncc1)/C=C/c1ccncc1,81%,84%,33%,60%,50%,20%,95%,22%
Cc1cccc(/C=C/C=C/C(=O)/C=C/c2cccc(C)n2)n1,75%,91%,35%,12%,57%,50%,94%,40%
CCCCn1ccnc1/C=C/C=C/C(=O)/C=C/c1nccn1CCCC,91%,87%,33%,35%,92%,47%,92%,44%
CCCCCn1ccnc1/C=C/C=C/C(=O)/C=C/c1nccn1CCCCC,88%,86%,36%,43%,94%,44%,95%,39%
